The values that follow come from ChEMBL document CHEMBL5634209, “Computational design, synthesis, and assessment of 3-(4-(4-(1,3,4-oxadiazol-2-yl)-1H-imidazol-2-yl)phenyl)-1,2,4-oxadiazole derivatives as effective epidermal growth factor receptor inhibitors: a prospective strategy for anticancer therapy” (RSC Med Chem, 2024).

One series deals with PC-3. Nature of the series: Antiproliferative activity against human PC-3 cells assessed as reduction in cell viability measured after 48 hrs by MTT assay. In kind it is functional, cell-based. The settings on record: PC-3, 48 h. In outline:
(§1)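 Cells were grown at 37 °C in 5% CO2 in medium with 10% FBS: RPMI-1640 for A549, DU-145 and HepG2, and DMEM/F12 for PC-3. They were seeded at 5×10^3/well. At 70–80% confluence they were exposed to a concentration range diluted from a 60 mM DMSO stock for 48 h at 37 °C, with 0.1% DMSO as vehicle. MTT 5 mg/mL stock was added for 4 h, formazan dissolved in DMSO, A570 read, and % inhibition calculated against control. IC50 was taken from the concentration series.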
(In general: Formazan colour is commonly taken as a measure of viable cells.)

A further series concerns A549. Nature of the series: Antiproliferative activity against human A549 cells assessed as reduction in cell viability measured after 48 hrs by MTT assay. Type of series: functional, cell-based. As to conditions: A549, 48 h. In a few lines:
as §1

Another series has as its system HepG2. Put plainly: Antiproliferative activity against human HepG2 cells assessed as reduction in cell viability measured after 48 hrs by MTT assay. In kind it is functional, cell-based. As to conditions: HepG2, 48 h. In a few lines:
as §1

For a further series, the system named is DU-145. Put plainly: Antiproliferative activity against human DU-145 cells assessed as reduction in cell viability measured after 48 hrs by MTT assay. Type of series: functional, cell-based. The settings on record: DU-145, 48 h. In a few lines:
as §1

The nature of series [1]: Cytotoxicity against African green monkey Vero cells assessed as reduction in cell viability measured after 48 hrs by MTT assay. In kind it is toxicity, cell-based. The settings on record: African green monkey (Chlorocebus sabaeus).
The nature of series [2]: Selectivity index, ratio of IC50 for cytotoxicity against African green monkey Vero cells to IC50 for antiproliferative activity against human PC-3 cells. As to conditions: Vero cells versus PC-3 cells, read-out: Ratio IC50. Type of series: toxicity, cell-based.
Series [3] is described as follows: Selectivity index, ratio of IC50 for cytotoxicity against African green monkey Vero cells to IC50 for antiproliferative activity against human A549 cells. The settings on record: Vero cells versus A549 cells, read-out: Ratio IC50. Type of series: toxicity, cell-based.
Series [4] in a line: Selectivity index, ratio of IC50 for cytotoxicity against African green monkey Vero cells to IC50 for antiproliferative activity against human HepG2 cells. In kind it is toxicity, cell-based. As to conditions: Vero cells versus HepG2 cells, read-out: Ratio IC50.
Series [5] is described as follows: Selectivity index, ratio of IC50 for cytotoxicity against African green monkey Vero cells to IC50 for antiproliferative activity against human DU-145 cells. Type of series: toxicity, cell-based. As to conditions: Vero cells versus DU-145 cells, read-out: Ratio IC50.
The target of series [6] is Epidermal growth factor receptor (Homo sapiens, UniProt P00533). Put plainly: Inhibition of wild type EGFR (unknown origin) incubated for 40 mins by Kinase Glo Max reagent based luminescence analysis. On the technique in general: In Kinase-Glo more light means more ATP remaining.
The target of series [7] is Epidermal growth factor receptor (Homo sapiens, UniProt P00533, T790M). Put plainly: Inhibition of EGFR T790M mutant (unknown origin) incubated for 40 mins by Kinase Glo Max reagent based luminescence analysis.
Epidermal growth factor receptor (Homo sapiens, UniProt P00533, T790M), sequence (P00533 25-1210 T790M limits assumed): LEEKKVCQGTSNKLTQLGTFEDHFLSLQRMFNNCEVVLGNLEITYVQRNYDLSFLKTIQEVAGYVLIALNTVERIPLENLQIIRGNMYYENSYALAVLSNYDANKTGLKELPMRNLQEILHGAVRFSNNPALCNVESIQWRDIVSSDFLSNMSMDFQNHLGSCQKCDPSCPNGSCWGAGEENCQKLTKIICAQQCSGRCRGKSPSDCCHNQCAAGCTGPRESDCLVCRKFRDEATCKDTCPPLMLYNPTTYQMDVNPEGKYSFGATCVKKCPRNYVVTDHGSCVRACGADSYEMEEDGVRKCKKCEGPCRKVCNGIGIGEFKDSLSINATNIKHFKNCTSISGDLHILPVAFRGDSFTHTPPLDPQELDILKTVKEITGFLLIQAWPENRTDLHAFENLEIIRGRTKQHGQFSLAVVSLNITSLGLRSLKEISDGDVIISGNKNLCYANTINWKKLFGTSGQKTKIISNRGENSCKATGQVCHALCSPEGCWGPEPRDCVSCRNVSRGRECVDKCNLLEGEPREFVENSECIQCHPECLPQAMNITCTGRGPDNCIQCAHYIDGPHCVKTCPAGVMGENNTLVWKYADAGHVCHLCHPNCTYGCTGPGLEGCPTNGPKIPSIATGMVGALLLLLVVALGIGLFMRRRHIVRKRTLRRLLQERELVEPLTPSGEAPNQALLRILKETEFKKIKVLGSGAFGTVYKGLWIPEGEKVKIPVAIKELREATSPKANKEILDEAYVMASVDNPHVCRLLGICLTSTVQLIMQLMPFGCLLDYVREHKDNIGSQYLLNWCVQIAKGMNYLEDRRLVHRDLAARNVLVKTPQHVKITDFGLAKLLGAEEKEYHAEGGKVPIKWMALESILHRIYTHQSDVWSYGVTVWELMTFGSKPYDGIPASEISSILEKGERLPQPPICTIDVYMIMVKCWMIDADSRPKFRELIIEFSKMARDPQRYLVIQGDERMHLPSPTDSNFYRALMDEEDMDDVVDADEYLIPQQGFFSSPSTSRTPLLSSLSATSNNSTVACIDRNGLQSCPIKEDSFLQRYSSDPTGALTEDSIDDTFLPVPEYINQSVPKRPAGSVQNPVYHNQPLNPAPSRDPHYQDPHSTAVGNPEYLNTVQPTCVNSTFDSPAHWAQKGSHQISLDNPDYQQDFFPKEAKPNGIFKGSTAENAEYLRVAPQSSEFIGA

Epidermal growth factor receptor (Homo sapiens, UniProt P00533), sequence (P00533 whole entry): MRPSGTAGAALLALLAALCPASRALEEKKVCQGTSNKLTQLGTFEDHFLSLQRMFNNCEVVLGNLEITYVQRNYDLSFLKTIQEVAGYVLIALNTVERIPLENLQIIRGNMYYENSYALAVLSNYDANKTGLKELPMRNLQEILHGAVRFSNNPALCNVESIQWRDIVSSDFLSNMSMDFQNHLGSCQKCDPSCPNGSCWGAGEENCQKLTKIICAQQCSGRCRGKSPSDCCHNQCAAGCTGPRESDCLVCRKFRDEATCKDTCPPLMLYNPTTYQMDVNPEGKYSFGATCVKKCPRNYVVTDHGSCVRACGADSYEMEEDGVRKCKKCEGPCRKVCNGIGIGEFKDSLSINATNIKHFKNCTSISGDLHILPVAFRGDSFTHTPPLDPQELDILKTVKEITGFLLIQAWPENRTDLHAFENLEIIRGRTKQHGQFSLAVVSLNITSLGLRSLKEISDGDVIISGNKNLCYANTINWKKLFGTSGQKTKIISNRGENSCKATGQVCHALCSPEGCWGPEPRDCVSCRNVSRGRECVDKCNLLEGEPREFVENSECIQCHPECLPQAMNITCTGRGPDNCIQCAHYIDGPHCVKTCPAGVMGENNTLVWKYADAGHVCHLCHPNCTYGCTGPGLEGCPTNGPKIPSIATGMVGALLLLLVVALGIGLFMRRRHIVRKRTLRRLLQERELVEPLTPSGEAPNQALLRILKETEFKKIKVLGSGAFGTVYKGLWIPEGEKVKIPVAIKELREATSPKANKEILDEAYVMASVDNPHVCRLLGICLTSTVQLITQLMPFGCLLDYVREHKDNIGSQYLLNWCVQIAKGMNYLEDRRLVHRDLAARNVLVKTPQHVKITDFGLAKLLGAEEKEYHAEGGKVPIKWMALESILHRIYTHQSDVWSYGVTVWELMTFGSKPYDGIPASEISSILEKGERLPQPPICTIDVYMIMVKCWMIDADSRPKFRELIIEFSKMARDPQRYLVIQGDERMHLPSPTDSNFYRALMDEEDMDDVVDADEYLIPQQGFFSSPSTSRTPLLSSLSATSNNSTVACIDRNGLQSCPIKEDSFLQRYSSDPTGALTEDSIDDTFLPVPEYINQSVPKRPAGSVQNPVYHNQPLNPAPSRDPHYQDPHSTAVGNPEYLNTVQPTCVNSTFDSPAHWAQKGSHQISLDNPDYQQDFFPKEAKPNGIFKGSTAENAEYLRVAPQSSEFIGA

A word on the IC50: it is the midpoint of a concentration-inhibition curve. Turning to `COc1ccc(-c2nc(-c3ccc(-c4nc(-c5nnc(-c6ccncc6)o5)c[nH]4)cc3)no2)cc1`, the IC50 in the series on PC-3 was 1290 nM; with A549, 1100 nM; in the series on HepG2, 1240 nM; in the series with DU-145 it was 1740 nM; in [6], 958 nM; in series [7], 1190 nM. For the same molecule, in series [1], the IC50 at 48 h was > 16000 nM. Moreover, the selectivity ratio in series [2] came out at 12.4; in series [3], 14.5; in series [4], 12.9; in series [5], 9.2.
Regarding `CN(C)c1ccc(-c2nc(-c3ccc(-c4nc(-c5nnc(-c6ccncc6)o5)c[nH]4)cc3)no2)cc1`, the 50% inhibitory concentration (IC50) with PC-3 turned out to be 2190 nM; with A549, 1980 nM; in the series on HepG2, 1780 nM; in the series on DU-145 it was 2490 nM. For the same molecule, the IC50 at 48 h in series [1] was > 16000 nM. Besides, the selectivity ratio in series [2] was determined as 7.3; in series [3], 8.08; in series [4] it was 9.03; in series [5] it was 6.42.
As for `Brc1ccc(-c2nc(-c3ccc(-c4nc(-c5nnc(-c6ccncc6)o5)c[nH]4)cc3)no2)cc1`, the half-inhibitory concentration (IC50) in the series on PC-3 amounted to 3470 nM; in the series with A549, 2680 nM; in the series on HepG2, 3760 nM; in the series with DU-145, 4250 nM. Also, the IC50 at 48 h in series [1] is > 20000 nM. For the same molecule, the selectivity ratio worked out at 5.34 in series [2], 7.46 in [3], 5.31 in series [4] and 4.7 in series [5].
Regarding `Cc1ccc(-c2nc(-c3ccc(-c4nc(-c5nnc(-c6ccncc6)o5)c[nH]4)cc3)no2)cc1`, the IC50 was determined as 1870 nM with PC-3, 2030 nM in the series on A549, 2120 nM in the series on HepG2 and 2340 nM in the series with DU-145. Further, the IC50 at 48 h in series [1] is > 15000 nM. The selectivity ratio in series [2] amounted to 8.02; in [3] it was 7.38; in series [4] it was 7.1; in [5], 6.41.
Take `Clc1ccc(-c2nc(-c3ccc(-c4nc(-c5nnc(-c6ccncc6)o5)c[nH]4)cc3)no2)cc1`: the IC50 in the series on PC-3 worked out at 4580 nM; in the series with A549, 4840 nM; with HepG2 it was 5780 nM. The half-inhibitory concentration (IC50) at 48 h in series [1] was > 25000 nM. Moreover, the figures for the selectivity ratio in [2], in [3] and in series [4] were 5.46, 5.16 and 4.32, respectively.
In the case of `O=[N+]([O-])c1cc(-c2nc(-c3ccc(-c4nc(-c5nnc(-c6ccncc6)o5)c[nH]4)cc3)no2)cc([N+](=O)[O-])c1`, the results for the IC50 with PC-3, in the series on A549 and in the series with HepG2 were 6220 nM, 5490 nM and 3610 nM, respectively. Further, the IC50 at 48 h in series [1] was > 25000 nM. Further, the selectivity ratio in series [2] came out at 4.01; in [3], 4.55; in series [4], 6.92.
In the case of `O=[N+]([O-])c1ccc(-c2nc(-c3ccc(-c4nc(-c5nnc(-c6ccncc6)o5)c[nH]4)cc3)no2)cc1`, the IC50 is 2230 nM with PC-3, 5330 nM in the series on HepG2 and 3810 nM with DU-145. Moreover, the IC50 at 48 h in series [1] is > 24000 nM. Besides, the values for the selectivity ratio in series [2], in series [4] and in [5] were 8.96, 4.5 and 6.29, respectively.
With `N#Cc1ccc(-c2nc(-c3ccc(-c4nc(-c5nnc(-c6ccncc6)o5)c[nH]4)cc3)no2)cc1`, the IC50 in the series on A549 worked out at 8210 nM; in the series on HepG2, 6990 nM. For the same molecule, in series [1], the IC50 at 48 h was > 23000 nM. Also, the selectivity ratio was found to be 2.8 in [3] and 3.29 in series [4].
Consider `COc1cc(OC)cc(-c2nc(-c3ccc(-c4nc(-c5nnc(-c6ccncc6)o5)c[nH]4)cc3)no2)c1`, for which the IC50 in the series on PC-3 amounted to 980 nM; with A549, 860 nM; in the series with HepG2, 273 nM; with DU-145 it was 880 nM; in [6], 217 nM; in series [7], 1230 nM. The IC50 at 48 h in [1] is > 15000 nM. For the same molecule, the selectivity ratio in series [2] came to 15.3; in [3], 17.4; in series [4] it was 54.9; in series [5], 17.
Regarding `COc1cc([C@@H]2c3cc4c(cc3[C@@H](O[C@@H]3O[C@@H]5CO[C@@H](C)O[C@H]5[C@H](O)[C@H]3O)[C@H]3COC(=O)[C@H]23)OCO4)cc(OC)c1O` [ETOPOSIDE], the IC50 was found to be 2390 nM with PC-3, 3080 nM in the series on A549, 2110 nM with HepG2 and 1970 nM with DU-145. Also, the half-maximal inhibitory concentration (IC50) at 48 h in series [1] is > 25000 nM. Further, the selectivity ratio in series [2] was 10.5; in [3], 8.11; in series [4], 11.8; in series [5], 12.7.
